# Bioassay records from PubChem.
# RGS4 inh = inhibitors of human RGS4; AID 463165; HEK293 M3R/RGS4 inducible, Fluo-4 calcium flux; hits give high values; triggered by carbachol at its EC20; P49798; B-score at 10 µM; hit rate 0.45% among 310,000;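 active means B-score, a plate-corrected calcium signal, over three deviations above library mean, with baseline fluorescence within five deviations of library mean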;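 further: RGS4 expression induced by doxycycline in cells with stable M3 receptor; B-score is computed from the integrated fluorescence ratio over baseline after carbachol; higher B-score means a larger calcium signal and so more RGS4 inhibition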
# Target sequence (P49798 whole entry, looked up): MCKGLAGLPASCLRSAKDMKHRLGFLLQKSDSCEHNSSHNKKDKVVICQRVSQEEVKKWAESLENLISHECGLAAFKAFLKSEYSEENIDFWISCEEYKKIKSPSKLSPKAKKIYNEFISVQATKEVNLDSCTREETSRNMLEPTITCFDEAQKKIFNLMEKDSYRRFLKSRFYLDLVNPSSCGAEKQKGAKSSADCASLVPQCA
# Lipid droplet = hepatic lipid droplet formation modulation; AML12 mouse hepatocytes, oleate lipid droplets, BODIPY imaging; inhibition, % at 6.5 µM; hit rate 0.4% among 240,000; AID 1656;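 active means lipid droplet intensity inhibited by at least 50%, with more than 500 cells counted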
#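 Material – AML12 mouse liver cells · Also added – oleate loading, 100 µM · Compound dosing – 6.5 µM single-point dosing · Times – overnight treatment with compound plus oleate · Measured by – fluorescence imaging, 20x objective, two fields per well · Read-out – percent inhibition of filter-corrected integrated lipid droplet intensity per well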
# MrgX1 ag = human MrgX1 receptor agonism, primary screen; Q96LB2; AID 588627; hit rate 0.44% among 310,000; MrgX1-HEK293 cells, Fluo-4 calcium fluorescence, agonist mode; hits give high values; B-score at 10 µM;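 active means calcium response B-score plate-corrected fluorescence ratio at least 3 library SD, with starting fluorescence B-score inside 5 SD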
# Target sequence (Q96LB2 whole entry, looked up): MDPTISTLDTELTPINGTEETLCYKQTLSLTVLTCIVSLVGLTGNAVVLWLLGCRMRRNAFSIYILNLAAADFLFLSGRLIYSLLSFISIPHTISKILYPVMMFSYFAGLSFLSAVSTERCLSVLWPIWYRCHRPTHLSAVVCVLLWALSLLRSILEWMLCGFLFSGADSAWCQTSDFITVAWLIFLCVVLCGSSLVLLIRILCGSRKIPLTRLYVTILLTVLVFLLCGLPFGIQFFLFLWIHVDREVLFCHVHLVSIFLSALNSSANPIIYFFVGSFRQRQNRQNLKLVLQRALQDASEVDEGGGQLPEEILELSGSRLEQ
#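 Assay system: MrgX1-expressing HEK293 cells / Amount: fifteen thousand cells per well / Doses: test compound in the initial addition of three / Timing: cells plated overnight, dye loaded 0.5 h 37 °C, 0.5 h room temperature / Technique: kinetic calcium dye fluorescence, Fluo-4 NW / Control set: positive and negative controls per plate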
# MrgX1 allo act = human MrgX1 positive allosteric modulation, primary screen. AID 588675. MrgX1-HEK293, Fluo-4 calcium flux, FDSS; hits give high values. hit rate 0.63% among 310,000. B-score at 10 µM;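 active means plate-corrected calcium response at least 3 library SD above typical, normal starting fluorescence, not activating the receptor alone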;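 further: compound read alongside a low EC10 to EC30 dose of BAM8-22 agonist; peak minus trough fluorescence over baseline measured at the second addition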
# MrgX1 antagonist = blocks BAM8-22 activation of human MrgX1 receptor; hit rate 1.3% among 310,000; B-score at 10 µM; MRGX1-HEK293 calcium flux, Fluo-4, BAM8-22 antagonism; hits give low values;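 active means calcium-response B-score plate-corrected more than 3 library SD below zero, starting fluorescence within 5 deviations, no agonist response on first addition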;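 further: peak minus trough fluorescence over baseline after final BAM8-22 challenge near maximal dose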
# RGS4 pot = potentiators or activators of RGS4; B-score at 10 µM; hit rate 0.92% among 310,000; HEK293 M3R/inducible RGS4, carbachol calcium flux Fluo4; hits give low values; AID 463111;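 active means B-score of the integrated calcium signal more than 4 SD below the library mean, with starting fluorescence not abnormally high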;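 further: negative B-score means reduced calcium response which marks RGS4 activation or potentiation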
#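 System: HEK293 FlpIn-TREx cells, stable M3R, doxycycline-inducible RGS4. Timing: overnight RGS4 induction, 30 min dye load 37 °C, 20 min compound RT. Also added: carbachol, ECmax concentration. Measured by: Fluo4 fluorescence kinetic imaging of calcium. Evaluation: integrated calcium ratio converted to B score.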
# A number is an active result; i = inactive; nt = no result shown. In the library only some 3.8% were active in any assay of this set; here they are far more common.
SMILES,RGS4 inh,Lipid droplet,MrgX1 ag,MrgX1 allo act,MrgX1 antagonist,RGS4 pot
N=C1/C(=C\c2ccc(OC(=O)c3ccccc3)cc2)C(=O)N=C2SC(N3CCOCC3)=NN12,i,i,i,i,-7.9,i
COc1ccc(C(=O)Nc2ccc(S(=O)(=O)Nc3onc(C)c3C)cc2)c(OC)c1,i,i,i,i,i,i
CC1CCN(C2=C(NS(=O)(=O)c3ccc(Cl)cc3)C(=O)c3ccccc3C2=O)CC1,i,70,i,i,i,i
CNC(=O)C1CC(=O)N(CCc2ccc(OC)cc2)C(=Nc2ccc(OC)cc2)S1 (configuration not stated),i,i,i,i,i,i
CCc1ccc(NC(=O)COC(=O)CCc2nc3cc(S(=O)(=O)N(CC)CC)ccc3n2C)cc1,i,i,i,i,i,i
Cc1cc(-c2ccccc2)[nH]c(=O)c1S(=O)(=O)c1ccccc1,i,nt,i,i,i,i
CCOC(=O)c1ccc(NC(=S)N2CCSC2c2ccc(OC)cc2)cc1 (configuration not stated),i,i,i,i,i,i
O=[N+]([O-])c1ccc(N=Cc2ccc(Br)c([N+](=O)[O-])c2)cc1,i,i,34,i,i,i
Cc1ccc(SCc2nc3ncccn3c2Br)cc1,i,i,i,i,i,-7.6
CCOc1ccc(OCc2ccc(C(=O)N3CCCCC3)o2)cc1,i,i,i,i,i,i
O=C(CCl)c1ccc2c(c1)CCN2C(=O)C1CC1,7.1,i,33,i,i,i
c1ccc(-c2ccc(CN3CCN(c4ncccn4)CC3)cc2)cc1,i,nt,i,i,i,-7
O=C1c2ccccc2C(=O)C1c1ccc(O)cc1,i,i,i,i,i,i
COc1ccc(C(=O)COC(=O)C(CC(C)C)N2C(=O)c3ccccc3C2=O)cc1 (configuration not stated),i,i,i,i,i,i
O=C(CCNC(=O)c1ccco1)Nc1ccccc1OC(F)F,i,nt,i,i,i,i
CCn1cc(C(=O)O)c(=O)c2cc(F)c(N3CCN(C(=S)Nc4ccccc4OC)CC3)cc21,i,i,i,i,i,i
COc1ccc(-c2[nH]ncc2CN2CCN(C(=O)c3ccco3)CC2)cc1F,i,i,i,i,i,i
COc1cc(OC)cc(C(=O)NC2CC3CCC(C2)N3Cc2ccco2)c1 (configuration not stated),i,nt,nt,nt,nt,i
CCC(=O)Nc1c(C(=O)N2CCN(c3ccccn3)CC2)cnn1-c1ccc(Cl)cc1,i,i,i,i,i,i
COc1cccc([C@@H]2CC=C(C(=O)O)[C@H](c3ccccc3F)N2S(=O)(=O)c2ccc(C)cc2)c1,nt,nt,i,8.3,i,nt
CC(C)=CCc1c(O)c(CC=C(C)C)c2c(c1O)C(=O)CC(c1ccc(O)cc1)O2 (configuration not stated),i,i,i,i,i,i
O=[N+]([O-])c1ccc(Nc2nc(N/N=C\c3ccc4c(c3)OCO4)nc(N3CCCCC3)n2)cc1,i,nt,i,i,-4.5,i
CCc1nc(Nc2ccccc2F)c2oc3ccccc3c2n1,i,i,i,8.41,i,i
C[C@H]1[C@H](C)CC[C@]2(C(=O)O)CC[C@]3(C)C(=CC[C@@H]4[C@@]5(C)C[C@@H](O)[C@H](O)C(C)(C)[C@@H]5CC[C@]43C)[C@H]12,i,i,i,i,i,-7.6
CCNc1sc(S(C)(=O)=O)nc1S(=O)(=O)c1ccc(Cl)cc1,i,i,i,i,i,i
SMILES,RGS4 inh,Lipid droplet,MrgX1 ag,MrgX1 allo act,MrgX1 antagonist,RGS4 pot
CCn1c(C)c(C)c2cc(C(=O)NC3CCCCCC3)ccc21,i,i,i,i,i,i
O=C(O)CSCC(=O)Nc1ccc(-c2nc3ccccc3s2)cc1,i,i,i,i,i,i
COC(=O)C(C)Oc1ccc2c(c1)O/C(=C\c1ccco1)C2=O (configuration not stated),i,i,i,i,i,-9.1
CCOc1cc(/C=C2/C(=N)N3C(=NC2=O)SN=C3S(C)(=O)=O)ccc1OS(=O)(=O)c1ccccc1,i,i,i,27,i,i
COc1ccc(/C=C2\Oc3cc(OCC(N)=O)ccc3C2=O)cc1OC,i,i,i,i,-5.4,-8.2
CC(C)C[C@H]1CN=C(Nc2ccccc2)N1CC1CCC(C(C)(C)C)CC1 (some centres not stated),nt,nt,i,6.9,i,nt
COc1ccc2ccccc2c1-c1sc(Nc2ccccc2)n[n+]1-c1ccc(F)cc1,i,i,i,i,-5.9,i
CCOC(=O)C1=C(CSc2nc(-c3ccccc3)ccc2C#N)OC(N)=C(C#N)C1c1ccc(OC)cc1 (configuration not stated),i,nt,i,i,i,i
CCOc1cc(/C=C2/C(=N)N3C(=NC2=O)SN=C3S(C)(=O)=O)ccc1OC(=O)c1ccco1,i,i,i,13,i,i
Cc1cc(C(C2C(=O)CC(C)(C)CC2=O)C2C(=O)CC(C)(C)CC2=O)cc(C)c1OC(F)F,i,i,63,i,i,i
O=S(=O)(c1ccc(Cl)cc1)N1CCN(Cc2c[nH]c3ccccc23)CC1,i,i,i,i,i,-7.5
CCc1ccc(Nc2n[n+](-c3ccccc3)c(/C=C/c3ccccc3)s2)cc1,i,nt,i,7.4,i,i
CCOc1ccccc1NCc1nnc(-c2ccccc2)o1,i,i,i,i,i,-7.5
COc1cc(C(=O)O)ccc1OCc1c(C)noc1C,i,i,i,i,i,i
Cc1cnc(CN(C)C(=O)c2ccc3oc(Cc4ccc(Cl)cc4)nc3c2)[nH]1,i,i,i,i,i,-7.18
Nn1c(-c2cccs2)nc2sc3c(c2c1=O)CCCC3,i,nt,i,i,i,i
Cc1cccc(C)c1NC(=O)CS(=O)CC(=O)NCC1OCCc2ccccc21 (configuration not stated),i,i,i,i,-4.8,i
Cc1cc(SCC(=O)Nc2cccc(S(=O)(=O)NC3=NCCCCC3)c2)c(C)cc1Br,i,i,i,i,i,i
CCN(CCn1cccn1)C(=O)CCc1nnc(C2(c3ccc(Cl)cc3)CCC2)o1,i,i,i,i,i,i
COc1ccc(-n2c(-c3ccc(Br)cc3)c[n+]3c2CCC3)cc1,i,i,i,i,i,-7.2
Cc1nn(Cc2ccc(C(=O)Nc3ccccc3C(F)(F)F)o2)c(C)c1Br,i,nt,i,i,i,i
CCS(=O)(=O)C1=NSC2=NC(=O)/C(=C\c3ccc(OC(=O)c4ccco4)cc3)C(=N)N21,i,i,i,19,i,i
CC(NS(=O)(=O)c1ccc(Br)cc1)C(=O)NC1CCCCCC1 (configuration not stated),i,i,i,i,i,i
CCOC(=O)C1=C(O)CSC1=Nc1cccc2ccccc12,i,i,i,i,i,i
Cc1cc(N2CCN(C)CC2)nc2ccc(NC(=O)c3ccc(Br)o3)cc12,i,i,i,i,i,i
COC(=O)c1ccccc1NC(=O)COC(=O)CO/N=C(\C)c1ccc2c(c1)OCO2,i,i,i,i,i,i
COc1ccc(-c2c[n+](CC(=O)N3c4ccccc4Sc4ccccc43)c3n2CCC3)cc1,i,nt,i,i,i,-8.9
COc1ccc(-c2noc(CN(C(=O)c3ccc4c(c3)OCO4)C(C)C)n2)cc1,i,i,i,i,i,i
COc1ccc(CNS(=O)(=O)CCNC(=O)c2ccc(OC)cc2)cc1,i,nt,i,i,-4.9,i
